Here are results for nine compounds from ChEMBL document CHEMBL4014319, “Tolvaptan-Type Vasopressin Receptor Ligands: Important Role of Axial Chirality in the Active Form” (J Med Chem, 2017).

One experiment concerns the target Vasopressin V2 receptor (Homo sapiens, UniProt P30518). As to the kind of experiment: Displacement of [3H] (Arg8)-vasopressin from human vasopressin V2 receptor expressed in CHOK1 cell membranes after 2 hrs by liquid scintillation counting method. A digest of the protocol:
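Membranes (9 μg aliquot) prepared from CHO-K1 cells stably transfected with human V2 receptor, in 50 mM Tris-HCl pH 7.4, 10 mM MgCl2, 0.1% BSA. Incubated with 4 nM [3H](Arg8)-vasopressin for 2 h at 25 °C in 1% DMSO. Compounds were ≥99% pure by HPLC. Ki is the mean of duplicate measurements.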

The target of another experiment is Vasopressin V1a receptor (Homo sapiens, UniProt P37288). As to the kind of experiment: Displacement of [125I] phenylacetyl-D-Tyr(Me)-Phe-Gln-Asn-Arg-Pro-Arg-Tyr-NH2 from human recombinant vasopressin V1a receptor expressed in HEK293 after 2 hrs by liquid scintillation counting method. In kind it is cell-based. A digest of the protocol:
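Recombinant human V1a receptor expressed in HEK-293 cells, tested in 50 mM Tris-HCl pH 7.4 buffer with 5 mM MgCl2 and 0.1% BSA. Incubation 2 h at 25 °C in 1% DMSO. Compounds were ≥99% pure by HPLC and were kept at low temperature after isolation to prevent isomerization. Ki is the mean of duplicate measurements.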

SMILES strings stand for the structures.

Vasopressin V1a receptor, sequence (P37288 whole entry): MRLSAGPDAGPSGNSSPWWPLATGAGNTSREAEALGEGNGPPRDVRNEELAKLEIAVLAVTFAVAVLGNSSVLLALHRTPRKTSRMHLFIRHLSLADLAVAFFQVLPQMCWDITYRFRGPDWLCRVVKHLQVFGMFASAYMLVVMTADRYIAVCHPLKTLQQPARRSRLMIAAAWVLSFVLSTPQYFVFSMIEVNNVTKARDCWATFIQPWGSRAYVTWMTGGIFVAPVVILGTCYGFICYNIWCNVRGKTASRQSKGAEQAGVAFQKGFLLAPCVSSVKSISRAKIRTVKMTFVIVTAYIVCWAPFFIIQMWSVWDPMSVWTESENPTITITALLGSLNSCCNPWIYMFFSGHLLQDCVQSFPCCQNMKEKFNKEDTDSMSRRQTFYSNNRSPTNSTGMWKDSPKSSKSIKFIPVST
Vasopressin V2 receptor, sequence (P30518 whole entry): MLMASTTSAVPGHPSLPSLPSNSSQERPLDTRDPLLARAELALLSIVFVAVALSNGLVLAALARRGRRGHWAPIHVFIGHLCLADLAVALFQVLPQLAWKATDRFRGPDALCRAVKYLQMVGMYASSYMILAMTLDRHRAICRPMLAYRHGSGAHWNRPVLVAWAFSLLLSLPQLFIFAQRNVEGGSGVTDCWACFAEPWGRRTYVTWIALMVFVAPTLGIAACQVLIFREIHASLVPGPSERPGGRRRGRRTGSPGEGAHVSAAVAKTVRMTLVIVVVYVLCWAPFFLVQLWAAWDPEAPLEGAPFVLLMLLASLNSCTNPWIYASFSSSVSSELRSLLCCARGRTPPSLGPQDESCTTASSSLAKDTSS

For `Cc1ccccc1C(=O)Nc1ccc(C(=O)N2CCC[C@H](O)c3ccccc32)cc1`, the Ki at Vasopressin V2 receptor is 4.87 nM; on Vasopressin V1a receptor, 1.85 nM.
Regarding `Cc1ccccc1C(=O)Nc1ccc(C(=O)N2CCC[C@@H](O)c3c(C)cccc32)cc1` (atropisomer aR), the Ki was found to be 1790 nM on Vasopressin V2 receptor and 78 nM at Vasopressin V1a receptor.
The like results for `Cc1ccccc1C(=O)Nc1ccc(C(=O)N2CCCC(O)c3cccc(C)c32)cc1` (stereo not drawn) were, in that order, 170 nM and 6.26 nM.
In the same order, the values of `Cc1ccccc1C(=O)Nc1ccc(C(=O)N2CCC[C@@H](O)c3ccccc32)cc1` are 8.3 nM and 1.03 nM.
As for `Cc1ccccc1C(=O)Nc1ccc(C(=O)N2CCC[C@H](O)c3cccc(C)c32)cc1`, the results for the Ki at Vasopressin V2 receptor and on Vasopressin V1a receptor were 54 nM and 4.68 nM, respectively.
In the same order, the values of `Cc1ccccc1C(=O)Nc1ccc(C(=O)N2CCCC(O)c3c(C)cccc32)cc1` (racemic) are 160 nM and 6.75 nM.
In the same order, the values of `Cc1ccccc1C(=O)Nc1ccc(C(=O)N2CCC[C@H](O)c3c(C)cccc32)cc1` are 46 nM and 2.06 nM.
The like results for `Cc1ccccc1C(=O)Nc1ccc(C(=O)N2CCC[C@@H](O)c3cccc(C)c32)cc1` were, in that order, 140 nM and 2.84 nM.
For the compound `Cc1ccccc1C(=O)Nc1ccc(C(=O)N2CCCC(O)c3ccccc32)cc1` (racemic), the Ki on Vasopressin V2 receptor is 7.56 nM; on Vasopressin V1a receptor, 1.58 nM.
